Source: PubChem BioAssay
S1P3 ag – S1P3 (human) receptor agonism | S1P3 NFAT-BLA reporter cells, FRET ratio; relative to 1 µM S1P, basal subtracted | activation, % at 4.5 µM | 60,000 tested, 0.1% active;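 active means activation above the screen-wide mean plus 3 SD, cut at about 4.5% in these data, passing the limit was not always enough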
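material = human S1P3 NFAT-BLA reporter CHO cells | schedule = 4 h compound at 37 °C, 2 h substrate at RT | measured by = fluorescent BLA substrate, ex 405 nm, em 460/535 nm ratio | controls = 1 µM S1P reference | replication = primary once, confirmation triplicate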
5-HT1A blocker – 5-HT1a (human) receptor antagonism; inhibition, % at 10 µM; AID 612; CHO 5-HT1a Ga15 NFAT-bla reporter, antagonist mode; 62,000 tested, 0.68% active; P08908;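 active means inhibition above the mean of all tested compounds plus 3 SD, cut at about 43% in these data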;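 further: receptor stimulated by 5-CT agonist at 100 nM near EC80; beta-lactamase reporter measured by ratiometric fluorescence of a cleavable substrate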
HTR1E antagonist – blocks the human 5-HT1E serotonin receptor. P28566. CHO 5-HT1E Ga15 NFAT-bla reporter, FRET, antagonist. inhibition, % at 6 µM. 65,000 tested, 0.99% active. AID 571;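 active means inhibition above a set limit, the mean inhibition across every tested compound plus 3 SD, cut at about 29% in these data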;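 further: signal is the 460 over 535 nm emission ratio of beta-lactamase substrate; 0% = agonist plus DMSO wells and 100% = wells without agonist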
Target sequence (P28566 whole entry, looked up): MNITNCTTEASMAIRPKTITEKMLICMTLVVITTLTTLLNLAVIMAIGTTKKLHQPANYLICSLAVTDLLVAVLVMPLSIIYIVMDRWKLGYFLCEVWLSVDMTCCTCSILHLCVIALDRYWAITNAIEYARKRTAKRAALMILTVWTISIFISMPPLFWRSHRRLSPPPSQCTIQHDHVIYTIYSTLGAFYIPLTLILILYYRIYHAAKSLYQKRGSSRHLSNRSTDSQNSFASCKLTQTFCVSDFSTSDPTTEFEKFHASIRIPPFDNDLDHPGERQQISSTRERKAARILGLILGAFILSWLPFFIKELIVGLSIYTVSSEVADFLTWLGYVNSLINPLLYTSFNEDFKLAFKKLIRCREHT
HTR1E agonist – activates the human 5-HT1E serotonin receptor | P28566 | CHO 5-HT1E Ga15 NFAT-bla reporter, FRET; 0% DMSO wells, 100% control agonist wells | activation, % at 6 µM | 65,000 tested, 0.69% active;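 active means activation above a set limit, the screen-wide mean activation plus 3 SD, cut at about 8.5% in these data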;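 further: 100% = positive control agonist at 1 µM giving full maximal response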
S1P1 ag-PAM – S1P1 (human) agonism or agonism potentiation. P21453. S1P1 CRE-bla cells, forskolin, beta-lactamase FRET, potentiator mode; S1P1 agonist co-added at EC20, 2 nM; 100% = saturating reference agonist, 0% = basal. activation, % at 9.5 µM. 56,000 tested, 0.57% active;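 active means activation above a cutoff set at the mean activation of all tested compounds plus 3 SD, cut at about 54% in these data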;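 further: forskolin at 4 µM as EC80 and the EC20 agonist is SEW2871; 100% = SEW2871 at its EC100 plus forskolin at EC80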
HTR1A agonist – activates the human 5-HT1a serotonin receptor; activation, % at 10 µM; P08908; 65,000 tested, 0.56% active; CHO 5-HT1a Ga15 NFAT-bla reporter, FRET ratio; 0% basal, 100% maximal reference agonist;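 active means activation above the screen-wide mean activation plus 3 SD, cut at about 19% in these data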;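 further: 0% = DMSO wells and 100% = 5-CT at EC100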
Starred values were filed as active, the others as inactive; nt = no result given. Shown are actives, neighbours in structure and some others; about 2.9% of the full set was active somewhere.

SMILES	S1P3 ag	5-HT1A blocker	HTR1E antagonist	HTR1E agonist	S1P1 ag-PAM	HTR1A agonist
CCC(C)c1ccc2oc(-c3ccc(NC(=O)c4ncn[nH]4)cc3)nc2c1 (stereo not given)	15.8*	-8.1	-4.9	-1.0	97.6*	2.3
Cc1ccc(-c2noc(CCC(=O)NCCN3CCN(Cc4ccccc4)CC3)n2)cc1	-0.3	13.0	2.4	0.0	-10.8	-2.9
Cc1ccc(-c2nnc(SCC(=O)Nc3ccccc3F)o2)cc1	0.5	4.8	-2.6	-0.3	-4.1	-2.3
Cc1cc(NS(=O)(=O)Cc2ccccc2)no1	-0.4	0.3	-1.8	-0.8	-6.8	-0.1
O=C(CSc1nc(-c2ccc(F)cc2)cs1)N1CCN(C(=O)c2ccco2)CC1	-0.3	-6.6	5.7	-0.4	-19.3	-0.5
Brc1ccc(C2=Nn3c(nnc3-c3n[nH]c4c3CCC4)SC2)cc1	2.0	29.6	57.1*	-0.3	-48.9	-1.1
CCOc1ccc(Nc2nc(NCCN3CCOCC3)nc(OC)n2)cc1	nt	5.9	4.6	0.4	nt	2.3
Cn1c(=O)oc2cc(S(=O)(=O)N3CCN(c4ccccn4)CC3)ccc21	0.2	-1.3	-12.8	0.8	-31.9	35.0*
Cc1noc(/C=C/N(C)C)c1S(=O)(=O)N1CCCC(C(=O)NCc2ccccc2Cl)C1 (stereo not given)	0.4	-11.8	-15.1	-0.1	7.2	-3.4
CC1Oc2ccccc2N(CC(=O)N2CCCc3ccccc32)C1=O (stereo not given)	-1.4	13.7	3.4	0.7	4.1	40.8*
COc1ccc(CNC(C)C2COc3ccccc3O2)c(OC)c1 (stereo not given)	-0.2	11.5	-1.2	13.1*	-39.6	-4.1
c1ccc(CSCc2cn3ccsc3n2)cc1	-0.9	-2.8	-10.9	-0.3	4.2	-2.7
COc1ccccc1-n1cnc2cc(NCc3ccco3)ccc21	-1.1	28.6	33.9*	-1.6	12.0	-0.1
O=C(O)CCC(=O)N1CCN(c2ccccn2)CC1	-0.7	4.5	-2.2	0.4	-16.2	-0.3
CC1(C)CC(=O)C(C=Nc2ccc3c(c2)OCO3)=C(O)C1	-1.3	17.0	31.0*	-0.2	20.1	-2.3
COc1ccccc1CC1(C)NC(=O)N(CC(=O)N2CC(C)OC(C)C2)C1=O (stereo not given)	nt	-4.5	0.0	-0.2	nt	-0.4
N=c1n(CCN2CCCC2)c2ccccc2n1CC(O)c1ccco1 (stereo not given)	-0.1	2.1	5.7	0.4	-3.7	0.8
N#Cc1c(NC(=O)CSC2=NCCS2)sc2c1CCCC2	-1.2	10.9	15.3	-1.6	-3.1	-2.8
Clc1ccc(Cn2ncc3c(NCc4ccco4)ncnc32)c(Cl)c1	-1.8	32.2	38.6*	-0.5	50.4	-0.9
COc1cccc(-c2nn(C)c3sc(C(=O)Nc4ccc5c(c4)OCCO5)cc23)c1	0.8	-3.8	-13.2	0.9	21.5	-1.0
CCNc1c2c3c(cccc3n(C)c1=O)C(=O)c1ccccc1-2	-0.9	11.0	20.9	31.7*	34.7	2.8
O=C(COc1cccc(-n2cnnn2)c1)N1CCOCC1	-0.2	-6.5	-7.0	0.1	-0.6	0.0
OCCOCCn1c(-c2ccccc2)nc(=S)c2c1CCCC2	0.2	-6.0	8.5	0.8	-12.2	-1.7
N#Cc1nc(-c2ccc(OCc3ccccc3)cc2)oc1NCc1ccco1	0.0	-22.6	-14.2	-0.1	-15.9	0.8
Cc1nn(Cc2ccc(Cl)c(Cl)c2)c(C)c1NC(=O)c1cc(CC(C)C)on1	-0.6	-1.0	15.8	0.8	76.4*	1.8
SMILES	S1P3 ag	5-HT1A blocker	HTR1E antagonist	HTR1E agonist	S1P1 ag-PAM	HTR1A agonist
CCCn1c(=N)n(CC(O)COc2cccc(C)c2)c2ccccc21 (stereo not given)	-0.9	37.2	-9.3	-0.3	-21.3	-2.0
CN(C)CC(C(=O)c1ccccc1)c1ccccc1 (stereo not given)	-0.6	76.0*	74.3*	-0.1	82.3	-4.8
COc1cc(Br)cc2cc(C(=O)N3CCCCC3C)c(=O)oc12 (stereo not given)	-1.3	-6.0	4.6	1.3	nt	-0.1
CCOc1ccc(NC(=O)N2CCN(c3nc4ccccc4s3)CC2)cc1	-1.3	-4.0	13.5	17.0*	19.2	-0.6
COc1ccc(-c2coc3cc(O)cc(O)c3c2=O)cc1	-1.6	nt	11.9	-0.3	-17.0	0.6
Cc1ccnc(SCC(=O)Nc2sc3c(c2C#N)CCCC3)n1	-2.0	10.6	12.9	-0.9	100.3*	1.6
O=C(O)c1ccc(Cl)c(S(=O)(=O)NCc2ccco2)c1	-1.1	3.6	-2.1	0.5	-5.2	-3.4
COc1ccc(CNC(=O)c2ccc(NC(=O)C3CCCO3)cc2)cc1 (stereo not given)	nt	3.0	1.8	-0.7	nt	-1.8
CNc1oc(-c2ccc(OCc3ccccc3)cc2)nc1C#N	0.4	-23.8	-1.7	-0.3	73.3*	-1.2
CCCn1c(=O)c2ccccc2n2c(SCc3c(C(=O)OCC)oc4ccccc34)nnc12	12.7*	24.4	1.1	0.5	-48.1	-2.1
CC1CCN(C(c2ccc(N(C)C)cc2)c2nnnn2Cc2ccccc2)CC1 (stereo not given)	-0.9	15.2	5.2	-1.1	4.5	-0.7
O=C(NC(=O)c1cccc(OC(F)(F)C(F)F)c1)OC1CCS(=O)(=O)C1 (stereo not given)	0.5	-19.7	-13.2	0.7	-13.7	-0.9
COc1cc2c(cc1OC)/C(=C/C#N)NC(C)(C)C2	-0.3	46.1*	43.9*	-1.4	-15.0	-0.7
CCCn1c(NC(=O)c2ccccc2)nc2ccccc21	-1.7	34.0	-10.1	-0.1	-30.1	-0.3
c1ccc(CNC2=NCCCCC2)cc1	-0.7	10.3	3.5	12.8*	15.7	-2.2
CC(=O)c1ccc(N2CCN(c3ccc(C(F)(F)F)cn3)CC2)cc1	-2.2	-16.4	8.1	0.3	88.0*	-2.0
Clc1ccccc1CNc1ncnc2nc[nH]c12	-0.9	3.1	-10.4	0.9	9.2	47.2*
CC1CCN(CCCNC(=O)CN2CCN(Cc3ccc(Cl)cc3)C2=O)CC1	-0.9	-2.3	31.1*	1.2	4.0	-1.7
Cc1cnn(C(=O)c2ccccc2Br)c1	-0.7	-7.2	-4.8	-0.2	-21.3	-2.6
